Assay results reported in article PMC6598223 (Saudi Pharmaceutical Journal : SPJ, 2019).
Where two headings read alike, the source gives them in different places.

What was measured:
HeLa cells [1] = experiment: Alamar Blue cytotoxicity assay, HeLa; assay type: cell-based, human; conditions: read-out: 24 h IC50 HeLa
In short: (§1)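 Cells grown in DMEM with L-glutamine, 10% FBS and 1% penicillin–streptomycin at 37 °C, 5% CO2. They were seeded at 1 × 10^4 cells/well and grown 24 h, then given test compound dilutions in growth medium for 24 h. Alamar Blue was added (final 10 μg/ml) for 2–4 h at 37 °C, and fluorescence was read ([…]). Viability was calculated per line, and IC50s were averaged across HeLa, A549 and MDA-MB-231.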

A549 cells = experiment: Alamar Blue cytotoxicity assay, A549; assay type: cell-based, human
In short: as §1

MDA-MB-231 cells = experiment: Alamar Blue cytotoxicity assay, MDA-MB-231; assay type: cell-based, human; conditions: read-out: 24 h IC50 MDA-MB-231
In short: as §1

[2] = system: caspase-3/7 in HeLa cells; experiment: Caspase-3/7 activity assay; assay type: cell-based, human; conditions: 10 μM, 24 h
In short: (§2)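 HeLa cells were seeded at 1 × 10^5/well in duplicate and grown 24 h. They were then treated with test compound at 1, 5, 10 and 20 µM, with 0.1% DMSO (v/v) as control. After 24 h, activity was measured with the Caspase-Glo 3/7 (caspase-3/7), Caspase-Glo 8 (caspase-8) or Caspase-Glo 9 (caspase-9) kit.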

HeLa cells [3] = experiment: ROS production; assay type: cell-based, human; conditions: 40 μM, 24 h
In short: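 HeLa cells were treated with test compound at 10 or 40 µM for 24 h, with 0.1% DMSO (v/v) as control. Intracellular superoxide was detected with the Muse Oxidative Stress Kit, and cells were analysed on a Muse Cell Analyzer. The read-out was the percentage of cells with elevated ROS.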

[4] = system: HeLa, A549 and MDA-MB-231 cells; experiment: Average cytotoxicity over the tested cell lines; assay type: cell-based; conditions: Homo sapiens, 24 h, read-out: average IC50 against the tested cell lines
In short: as §1

EGFR = EGFR (Homo sapiens, UniProt P00533); experiment: biochemical
EGFR, sequence (P00533 25-1210): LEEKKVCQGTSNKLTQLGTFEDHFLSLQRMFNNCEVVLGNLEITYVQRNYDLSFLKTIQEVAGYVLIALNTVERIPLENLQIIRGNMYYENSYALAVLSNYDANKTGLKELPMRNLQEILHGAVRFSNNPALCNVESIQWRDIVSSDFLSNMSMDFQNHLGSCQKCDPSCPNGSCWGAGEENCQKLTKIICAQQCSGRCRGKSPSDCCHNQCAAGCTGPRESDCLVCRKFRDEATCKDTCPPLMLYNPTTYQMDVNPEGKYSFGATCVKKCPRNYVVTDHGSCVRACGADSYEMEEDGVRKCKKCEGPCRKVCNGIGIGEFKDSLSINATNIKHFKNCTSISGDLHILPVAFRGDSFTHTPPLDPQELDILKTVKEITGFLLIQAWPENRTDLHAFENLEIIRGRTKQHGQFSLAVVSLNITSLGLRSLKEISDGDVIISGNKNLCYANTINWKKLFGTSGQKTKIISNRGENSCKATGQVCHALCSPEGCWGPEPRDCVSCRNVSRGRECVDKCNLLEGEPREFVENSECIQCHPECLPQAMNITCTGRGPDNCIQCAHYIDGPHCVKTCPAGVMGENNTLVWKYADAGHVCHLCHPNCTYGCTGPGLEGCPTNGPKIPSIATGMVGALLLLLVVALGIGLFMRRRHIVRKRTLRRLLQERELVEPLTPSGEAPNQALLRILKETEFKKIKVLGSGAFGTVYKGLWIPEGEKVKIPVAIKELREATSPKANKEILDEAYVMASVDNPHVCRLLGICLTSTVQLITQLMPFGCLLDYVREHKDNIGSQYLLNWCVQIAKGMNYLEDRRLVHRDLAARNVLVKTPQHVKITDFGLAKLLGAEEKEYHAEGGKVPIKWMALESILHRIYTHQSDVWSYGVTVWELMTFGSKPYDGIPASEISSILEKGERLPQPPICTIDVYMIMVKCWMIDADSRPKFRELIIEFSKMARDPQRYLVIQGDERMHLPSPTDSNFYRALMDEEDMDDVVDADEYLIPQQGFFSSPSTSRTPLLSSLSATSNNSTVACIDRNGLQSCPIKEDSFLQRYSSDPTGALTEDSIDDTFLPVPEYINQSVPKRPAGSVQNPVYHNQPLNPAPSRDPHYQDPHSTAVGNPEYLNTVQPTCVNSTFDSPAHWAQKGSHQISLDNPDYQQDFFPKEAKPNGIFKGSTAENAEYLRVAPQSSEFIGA

caspase-9 in HeLa cells = experiment: Caspase-9 activity assay; assay type: cell-based, human; conditions: 5 and 10 μM, 24 h
In short: as §2

VEGFR2 = VEGFR2 (Homo sapiens, UniProt P35968); experiment: biochemical
VEGFR2, sequence (P35968 20-1356): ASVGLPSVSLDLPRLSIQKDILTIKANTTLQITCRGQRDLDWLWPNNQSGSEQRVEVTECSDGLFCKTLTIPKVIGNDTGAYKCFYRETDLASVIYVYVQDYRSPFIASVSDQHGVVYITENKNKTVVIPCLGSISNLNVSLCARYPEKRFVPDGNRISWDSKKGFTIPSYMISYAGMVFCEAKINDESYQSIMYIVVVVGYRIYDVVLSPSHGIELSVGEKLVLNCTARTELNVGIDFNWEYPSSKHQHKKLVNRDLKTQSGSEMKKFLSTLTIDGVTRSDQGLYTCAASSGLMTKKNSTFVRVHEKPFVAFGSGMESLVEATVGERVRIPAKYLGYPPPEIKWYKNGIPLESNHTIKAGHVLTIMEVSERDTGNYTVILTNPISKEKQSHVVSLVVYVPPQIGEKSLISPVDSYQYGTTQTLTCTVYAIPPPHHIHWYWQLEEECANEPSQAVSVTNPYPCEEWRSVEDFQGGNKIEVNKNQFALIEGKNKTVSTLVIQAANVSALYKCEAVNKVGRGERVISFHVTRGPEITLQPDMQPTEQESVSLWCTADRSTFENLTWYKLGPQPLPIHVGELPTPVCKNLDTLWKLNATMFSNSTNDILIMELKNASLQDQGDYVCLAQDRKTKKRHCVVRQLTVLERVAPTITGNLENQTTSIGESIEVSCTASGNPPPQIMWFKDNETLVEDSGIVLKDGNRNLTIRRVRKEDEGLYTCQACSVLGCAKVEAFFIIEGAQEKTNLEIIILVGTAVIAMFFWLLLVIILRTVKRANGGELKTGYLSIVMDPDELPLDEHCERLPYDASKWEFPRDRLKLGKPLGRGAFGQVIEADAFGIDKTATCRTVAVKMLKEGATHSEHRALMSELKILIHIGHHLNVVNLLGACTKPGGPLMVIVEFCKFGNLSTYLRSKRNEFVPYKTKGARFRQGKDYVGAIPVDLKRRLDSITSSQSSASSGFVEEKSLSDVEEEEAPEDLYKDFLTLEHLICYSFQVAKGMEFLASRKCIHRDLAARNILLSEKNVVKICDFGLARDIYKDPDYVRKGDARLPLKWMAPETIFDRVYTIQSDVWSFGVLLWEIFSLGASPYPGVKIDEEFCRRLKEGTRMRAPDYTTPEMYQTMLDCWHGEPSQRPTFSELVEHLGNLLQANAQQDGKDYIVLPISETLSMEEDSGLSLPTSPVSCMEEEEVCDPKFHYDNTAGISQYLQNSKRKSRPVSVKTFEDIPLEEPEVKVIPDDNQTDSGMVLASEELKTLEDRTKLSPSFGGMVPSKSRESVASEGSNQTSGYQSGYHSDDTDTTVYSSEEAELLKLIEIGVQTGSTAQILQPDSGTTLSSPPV

caspase-8 in HeLa cells = experiment: Caspase-8 activity assay; assay type: cell-based, human; conditions: 5 and 10 μM, 24 h
In short: as §2

HeLa cells [5] = experiment: Annexin V/PI apoptosis assay; assay type: cell-based, human; conditions: 24 h
In short: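 HeLa cells were exposed to test compound at 5 or 10 μM for 24 h, with an untreated control. Apoptotic versus necrotic death was scored by annexin V/PI staining, reported as percentage of cells undergoing apoptosis.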

[6] = Homo sapiens, A549, 24 h, read-out: 24 h IC50 A549, Alamar Blue, 24 h treatment
[7] = read-out: 24 h IC50 A549, Alamar Blue, 24 h treatment

Compound | IC50 (HeLa cells [1]; Homo sapiens, HeLa, 24 h) [µM] | IC50 (A549 cells; [6]) [µM] | IC50 (MDA-MB-231 cells; Homo sapiens, MDA-MB-231, 24 h) [µM] | IC50 [4] [µM] | other results
COc1ccc2c(c1)C(=NNC(=O)CN1C(=O)NC(c3ccccc3)(c3ccccc3)C1=O)C(=O)N2 [Compound 19, 2-(2,5-Dioxo-4,4-diphenylimidazolidin-1-yl)-N′-(5-methoxy-2-oxoindolin-3-ylidene)acetohydrazide] | 118 ± 1.3 | 170 ± 2.2 | 174 ± 2.9 |  | 
COc1cc(OC)c(OC)cc1C=NNC(=O)CN1C(=O)NC(c2ccccc2)(c2ccccc2)C1=O [Compound 12] |  |  |  |  | IC50 (HeLa cells [1]; Alamar Blue, 24 h treatment): 39 ± 3.1 µM; IC50 (A549 cells; [7]): 116 ± 1.3 µM; IC50 (MDA-MB-231 cells; Alamar Blue, 24 h treatment): > 350 µM
CCOC(=O)CN1C(=O)NC(c2ccccc2)(c2ccccc2)C1=O [Compound 2, ethyl (5,5-diphenylhydantoin-3-yl)acetate] | 241 ± 1.3 | 108 ± 3.7 | 263 ± 3.4 |  | 
O=C(CN1C(=O)NC(c2ccccc2)(c2ccccc2)C1=O)NN=C1C(=O)Nc2ccc(F)cc21 [Compound 16, 2-(2,5-Dioxo-4,4-diphenylimidazolidin-1-yl)-N′-(5-fluoro-2-oxoindolin-3-ylidene)acetohydrazide] | 18.5 ± 1.6 | 95 ± 1 | 64 ± 0.6 | 59 | change of caspase-3/7 activity [2]: approximately 40%; cells with increased level of ROS production (HeLa cells [3]): 37.7%; IC50 (EGFR): 6.17 ± 0.22 µM; change of caspase-9 activity (caspase-9 in HeLa cells): no significant changes; IC50 (VEGFR2): 0.09 ± 0.01 µM; change of caspase-8 activity (caspase-8 in HeLa cells): no significant changes; percentage of apoptotic cells (HeLa cells [5]; 5 μM): 48.6%; percentage of apoptotic cells (HeLa cells [5]; 10 μM): 63.4%
O=C(CN1C(=O)NC(c2ccccc2)(c2ccccc2)C1=O)NN=Cc1ccc2c(c1)OCO2 [Compound 10, N′-(Benzo[d][1,3]dioxol-5-ylmethylene)-2-(2,5-dioxo-4,4-diphenylimidazolidin-1-yl)acetohydrazide] | 113 ± 0.9 | 267 ± 6 | 200 ± 4.1 |  | 
O=C(CN1C(=O)NC(c2ccccc2)(c2ccccc2)C1=O)NN=Cc1c[nH]c2ccccc12 [Compound 13, N′-((1H-indol-3-yl)methylene)-2-(2,5-dioxo-4,4-diphenylimidazolidin-1-yl)acetohydrazide] | 10 ± 2.1 | 160 ± 0.8 | 156 ± 3.1 | 109 | IC50 (EGFR): 0.1 ± 0.02 µM; IC50 (VEGFR2): 0.47 ± 0.09 µM
CC(=O)O[C@@]12CO[C@@H]1C[C@H](O)[C@@]1(C)C(=O)[C@H](O)C3=C(C)[C@@H](OC(=O)[C@H](O)[C@@H](NC(=O)OC(C)(C)C)c4ccccc4)C[C@@](O)([C@@H](OC(=O)c4ccccc4)[C@H]21)C3(C)C [Docetaxel, reference compound] | 100 ± 3.8 | 100 | 100 ± 2.2 | 83 | IC50 (A549 cells; [7]): 50 ± 1.3 µM
COc1ccc(C=NNC(=O)CN2C(=O)NC(c3ccccc3)(c3ccccc3)C2=O)cc1OC [Compound 8, N′-(3,4-Dimethoxybenzylidene)-2-(2,5-dioxo-4,4-diphenylimidazolidin-1-yl)acetohydrazide] | 60 ± 3.3 | 162 ± 2.3 | 154 ± 1.1 |  | 
O=C(CN1C(=O)NC(c2ccccc2)(c2ccccc2)C1=O)NN=Cc1ccc(Cl)cc1 [Compound 5, N'-(4-Chlorobenzylidene)-2-(2,5-dioxo-4,4-diphenylimidazolidin-1-yl)acetohydrazide] | 123 ± 2.6 | 157 ± 1.4 | 196 ± 1.7 |  | 
O=C(CN1C(=O)NC(c2ccccc2)(c2ccccc2)C1=O)NN=C1C(=O)Nc2ccc([N+](=O)[O-])cc21 [Compound 18, 2-(2,5-Dioxo-4,4-diphenylimidazolidin-1-yl)-N′-(5-nitro-2-oxoindolin-3-ylidene)acetohydrazide] | 30 ± 1.2 | 229 ± 5.2 | 80 ± 0.7 | 113 | IC50 (EGFR): 0.37 ± 0.01 µM; IC50 (VEGFR2): 2.52 ± 0.09 µM
NNC(=O)CN1C(=O)NC(c2ccccc2)(c2ccccc2)C1=O [Compound 3, 2-(2,4-dioxo-5,5-diphenylimidazolidin-3-yl)acetohydrazide] | 236 ± 3.5 | 278 ± 7.5 | 278 ± 2 |  | 
O=C(CN1C(=O)NC(c2ccccc2)(c2ccccc2)C1=O)NN=C1C(=O)Nc2ccccc21 [Compound 14, 2-(2,5-Dioxo-4,4-diphenylimidazolidin-1-yl)-N′-(2-oxoindolin-3-ylidene)acetohydrazide] | 30 ± 2.6 | 116 ± 1.6 | 123 ± 0.8 |  | 
O=C(CN1C(=O)NC(c2ccccc2)(c2ccccc2)C1=O)NN=C1C(=O)Nc2ccc(Br)cc21 [Compound 17, N′-(5-Bromo-2-oxoindolin-3-ylidene)-2-(2,5-dioxo-4,4-diphenylimidazolidin-1-yl)acetohydrazide] | 29 ± 1.7 | 77 ± 1.5 | 138 ± 2.6 | 81 | 
O=C(CN1C(=O)NC(c2ccccc2)(c2ccccc2)C1=O)NN=C1C(=O)Nc2ccc(Cl)cc21 [Compound 15, N′-(5-Chloro-2-oxoindolin-3-ylidene)-2-(2,5-dioxo-4,4-diphenylimidazolidin-1-yl)acetohydrazide] | 53 ± 2.2 | 72 ± 3 | 311 ± 5.5 |  | 
COc1cc(C=NNC(=O)CN2C(=O)NC(c3ccccc3)(c3ccccc3)C2=O)cc(OC)c1OC [Compound 11, 2-(2,5-Dioxo-4,4-diphenylimidazolidin-1-yl)-N′-(3,4,5-trimethoxybenzylidene)acetohydrazide] | 53 ± 2.1 | 170 ± 4.2 | 133 ± 0.7 |  | 
COc1cc(C=NNC(=O)CN2C(=O)NC(c3ccccc3)(c3ccccc3)C2=O)ccc1O [Compound 9, 2-(2,5-Dioxo-4,4-diphenylimidazolidin-1-yl)-N′-(4-hydroxy-3-methoxybenzylidene)acetohydrazide] | 50 ± 1 | 175 ± 4.3 | 136 ± 3.9 |  | 
